Reference: ChEMBL document CHEMBL4340558, “Synthesis, biological evaluation, and molecular docking study of sulfonate derivatives as nucleotide pyrophosphatase/phosphodiesterase (NPP) inhibitors” (Bioorg Med Chem, 2019)

Assays:
Autotaxin [1] = target: T1, Autotaxin (Homo sapiens, UniProt Q13822); assay: Inhibition of human NPP2 expressed in African green monkey COS7 cell membranes pre-incubated for 5 mins before pNP-TMP substrate addition and further incubated for 35 mins by colorimetric method
Outline: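 Colorimetric assay in 50 mM Tris-HCl, 5 mM MgCl2, 0.1 mM ZnCl2, pH 9.5, at 37 °C. Enzyme amounts: NPP1 35 ng, NPP2 338 ng, NPP3 37 ng. Pre-read at 405 nm was taken, then pNP-TMP was added: 400 µM for NPP1, 500 µM for NPP2, 600 µM for NPP3. A second 405 nm read followed. Runs were in triplicate. IC50 came from serial dilutions by non-linear curve fitting.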

[2] = target: T2, Ectonucleotide pyrophosphatase/phosphodiesterase family member 1 (Homo sapiens) (UniProt P22413); assay: Inhibition of human NPP1 expressed in African green monkey COS7 cell membranes pre-incubated for 10 mins before pNP-TMP substrate addition and further incubated for 15 mins by colorimetric method relative to untreated control; parameters: concentration or dose not given beside the values
T2 sequence (whole entry): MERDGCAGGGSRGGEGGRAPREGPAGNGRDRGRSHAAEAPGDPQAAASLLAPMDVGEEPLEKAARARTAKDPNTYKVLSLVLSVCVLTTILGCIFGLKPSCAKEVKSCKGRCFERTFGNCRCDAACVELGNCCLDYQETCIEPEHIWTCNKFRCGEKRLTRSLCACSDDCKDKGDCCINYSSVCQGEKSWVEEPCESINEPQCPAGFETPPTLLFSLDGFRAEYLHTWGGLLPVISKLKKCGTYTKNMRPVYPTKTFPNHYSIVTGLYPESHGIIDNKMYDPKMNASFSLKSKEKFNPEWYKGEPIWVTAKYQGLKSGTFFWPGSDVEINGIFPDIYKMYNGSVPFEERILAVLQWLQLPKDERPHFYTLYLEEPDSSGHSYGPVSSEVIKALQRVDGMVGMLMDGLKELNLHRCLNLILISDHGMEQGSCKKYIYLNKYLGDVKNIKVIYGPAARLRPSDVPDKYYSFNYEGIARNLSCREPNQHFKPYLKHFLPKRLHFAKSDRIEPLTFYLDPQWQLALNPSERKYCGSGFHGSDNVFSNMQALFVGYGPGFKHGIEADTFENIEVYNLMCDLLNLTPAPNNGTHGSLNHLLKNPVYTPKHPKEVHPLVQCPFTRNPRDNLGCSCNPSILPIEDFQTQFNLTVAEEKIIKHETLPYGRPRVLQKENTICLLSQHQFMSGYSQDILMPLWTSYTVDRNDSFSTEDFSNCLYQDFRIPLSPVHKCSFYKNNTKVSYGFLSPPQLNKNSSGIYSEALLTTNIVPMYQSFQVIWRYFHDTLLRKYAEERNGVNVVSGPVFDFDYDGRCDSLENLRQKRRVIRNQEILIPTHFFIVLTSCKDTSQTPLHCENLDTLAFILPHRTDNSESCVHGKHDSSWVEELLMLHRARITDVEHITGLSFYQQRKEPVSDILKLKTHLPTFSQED
Outline: (§1)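 Single-point screen at 100 µM test compound, added from a 1 mM stock in 10% DMSO. Buffer was 50 mM Tris-HCl, 5 mM MgCl2, 0.1 mM ZnCl2, pH 9.5, at 37 °C. pNP-TMP substrate was 400 µM for NPP1, 500 µM for NPP2, 600 µM for NPP3. Absorbance at 405 nm was read before and after substrate addition. Percent inhibition was determined in triplicate.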

[3] = target: T3, Ectonucleotide pyrophosphatase/phosphodiesterase family member 3 (Homo sapiens) (UniProt O14638); assay: Inhibition of human NPP3 expressed in African green monkey COS7 cell membranes pre-incubated for 10 mins before pNP-TMP substrate addition and further incubated for 15 mins by colorimetric method relative to untreated control; parameters: concentration or dose not given beside the values; outline: as §1
T3 sequence (whole entry): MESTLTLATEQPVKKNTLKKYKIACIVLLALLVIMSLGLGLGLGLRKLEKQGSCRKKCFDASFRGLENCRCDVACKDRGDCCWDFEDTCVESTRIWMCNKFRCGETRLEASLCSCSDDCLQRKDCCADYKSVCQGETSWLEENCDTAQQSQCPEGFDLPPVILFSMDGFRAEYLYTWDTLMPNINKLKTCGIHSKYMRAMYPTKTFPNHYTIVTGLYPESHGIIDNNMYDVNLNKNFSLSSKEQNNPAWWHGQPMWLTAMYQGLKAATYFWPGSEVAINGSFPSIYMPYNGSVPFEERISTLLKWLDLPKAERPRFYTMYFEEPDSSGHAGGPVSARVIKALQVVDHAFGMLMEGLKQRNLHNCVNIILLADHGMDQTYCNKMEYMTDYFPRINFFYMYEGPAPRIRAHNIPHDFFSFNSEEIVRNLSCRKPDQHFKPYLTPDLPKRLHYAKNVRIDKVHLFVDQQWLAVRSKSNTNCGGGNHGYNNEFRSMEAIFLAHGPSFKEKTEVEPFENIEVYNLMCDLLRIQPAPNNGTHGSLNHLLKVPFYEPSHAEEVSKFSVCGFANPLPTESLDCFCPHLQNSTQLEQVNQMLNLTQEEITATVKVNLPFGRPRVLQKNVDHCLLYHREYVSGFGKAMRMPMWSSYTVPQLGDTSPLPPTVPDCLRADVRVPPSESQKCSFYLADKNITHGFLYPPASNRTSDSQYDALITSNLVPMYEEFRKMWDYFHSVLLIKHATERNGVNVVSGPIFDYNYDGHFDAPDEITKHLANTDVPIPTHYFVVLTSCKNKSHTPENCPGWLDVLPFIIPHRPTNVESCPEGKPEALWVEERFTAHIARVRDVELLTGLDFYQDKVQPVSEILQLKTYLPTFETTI

[4] = target: T4, Ectonucleotide pyrophosphatase/phosphodiesterase family member 1 (Homo sapiens, UniProt P22413); assay: Inhibition of human NPP1 expressed in African green monkey COS7 cell membranes pre-incubated for 10 mins before pNP-TMP substrate addition and further incubated for 15 mins by colorimetric method
T4 sequence (P22413 whole entry): T2 sequence (whole entry)

[5] = target: T5, Ectonucleotide pyrophosphatase/phosphodiesterase family member 3 (Homo sapiens, UniProt O14638); assay: Inhibition of human NPP3 expressed in African green monkey COS7 cell membranes pre-incubated for 10 mins before pNP-TMP substrate addition and further incubated for 15 mins by colorimetric method
T5 sequence (O14638 whole entry): T3 sequence (whole entry)

Autotaxin [6] = target: T1, Autotaxin; assay: Inhibition of human NPP2 expressed in African green monkey COS7 cell membranes pre-incubated for 5 mins before pNP-TMP substrate addition and further incubated for 35 mins by colorimetric method relative to untreated control; parameters: concentration or dose not given beside the values; outline: as §1
[7] = target: T3, Ectonucleotide pyrophosphatase/phosphodiesterase family member 3 (Homo sapiens); assay: Potency index, ratio of IC50 for suramin to IC50 for test compound for inhibition of human NPP3 expressed in African green monkey COS7 cell membranes pre-incubated for 10 mins before pNP-TMP substrate addition and further incubated for 15 mins by colorimetric method

SMILES | IC50 (Autotaxin [1]) [µM] | inhibition [2] [%] | inhibition [3] [%] | IC50 [4] [µM] | IC50 [5] [µM] | inhibition (Autotaxin [6]) [%] | Ratio IC50 [7]
CC(C)c1cc(C(C)C)c(S(=O)(=O)Oc2ccc(NC(=O)c3ccc(Cl)cc3)cc2)c(C(C)C)c1 | – | – | – | 0.975 | 1.2 | 24 | –
CC(C)c1cc(C(C)C)c(S(=O)(=O)Oc2ccc(NC(=O)C3CCCCCC3)cc2)c(C(C)C)c1 | – | 29 | 37 | – | – | 23 | –
CC(C)(C)c1ccc(S(=O)(=O)Oc2ccc(NC(=O)C3CCCC3)cc2)cc1 | – | – | – | 1.65 | 2.68 | 42 | –
O=C(Nc1ccc(OS(=O)(=O)c2ccccc2)cc1)C1CCCCC1 | 23.8 | – | – | 11.8 | 1.08 | – | –
Cc1ccc(S(=O)(=O)Oc2ccc(NC(=O)c3ccc(Cl)cc3)cc2)cc1 | 7.69 | – | – | 1.44 | 1.62 | – | –
O=C(Nc1ccc(OS(=O)(=O)c2ccc(F)cc2)cc1)c1ccc(Cl)cc1 | 19.9 | – | 46 | 2.9 | – | – | –
O=C(Nc1ccc(OS(=O)(=O)c2ccccc2)cc1)C1CCCC1 | – | – | – | 46.7 | 1.72 | 38 | –
O=C(Nc1ccc(OS(=O)(=O)c2ccc(C(F)(F)F)cc2)cc1)C1CCCCC1 | 1.6 | – | – | 0.387 | 1.79 | – | –
O=C(Nc1ccc(OS(=O)(=O)c2cccc3cccnc23)cc1)c1ccc2ccccc2c1 | 2.46 | 37 | 42 | – | – | – | –
O=C(Nc1ccc(OS(=O)(=O)c2ccc(C(F)(F)F)cc2)cc1)C1CCCC1 | 0.659 | – | – | 1.13 | 3.96 | – | –
O=C(Nc1ccc(OS(=O)(=O)c2ccccc2)cc1)c1ccc2ccccc2c1 | 28 | – | – | 9.3 | 20.5 | – | –
O=C(Nc1ccc(OS(=O)(=O)c2ccccc2)cc1)C1CCCCCC1 | – | – | – | 13.8 | 6.6 | 28 | –
CCS(=O)(=O)Oc1ccc(NC(=O)C2CCCCC2)cc1 | 1.82 | – | – | 1.63 | 0.369 | – | –
CC(C)(C)c1ccc(S(=O)(=O)Oc2ccc(NC(=O)c3ccc4ccccc4c3)cc2)cc1 | – | – | 49 | 2.19 | – | 38 | –
CC(C)c1cc(C(C)C)c(S(=O)(=O)Oc2ccc(NC(=O)c3ccc4ccccc4c3)cc2)c(C(C)C)c1 | – | – | – | 3.43 | 2.89 | 42 | –
O=C(Nc1ccc(OS(=O)(=O)c2ccc(C(F)(F)F)cc2)cc1)c1ccc(Cl)cc1 | 1.07 | – | – | 21.6 | 3.42 | – | –
CC(C)(C)c1ccc(S(=O)(=O)Oc2ccc(NC(=O)c3ccc(Cl)cc3)cc2)cc1 | – | – | – | 1.8 | 1.53 | 31 | –
O=C(Nc1ccc(OS(=O)(=O)c2ccccc2)cc1)c1ccc(Cl)cc1 | > 100 | – | – | 9.61 | 2.77 | – | –
CCCS(=O)(=O)Oc1ccc(NC(=O)C2CCCCC2)cc1 | 26.2 | – | – | 3.46 | 2.41 | – | –
O=C(Nc1ccc(OS(=O)(=O)c2ccc(F)cc2)cc1)c1ccc2ccccc2c1 | – | – | – | 1.49 | 13.5 | 33 | –
CC(C)c1cc(C(C)C)c(S(=O)(=O)Oc2ccc(NC(=O)C3CCCCCCC3)cc2)c(C(C)C)c1 | – | 30 | 30 | – | – | 46 | –
O=C(Nc1ccc(OS(=O)(=O)c2ccc(C(F)(F)F)cc2)cc1)c1ccc2ccccc2c1 | – | – | – | 1.12 | 5.43 | 22 | –
Cc1ccc(S(=O)(=O)Oc2ccc(NC(=O)c3ccc4ccccc4c3)cc2)cc1 | 7.99 | 24 | 23 | – | – | – | –
CS(=O)(=O)Oc1ccc(NC(=O)C2CCCCC2)cc1 | – | – | – | 1.92 | 1.35 | 33 | –

The remaining lines, values ahead:

IC50 (Autotaxin [1]) [µM] | inhibition [2] [%] | inhibition [3] [%] | IC50 [4] [µM] | IC50 [5] [µM] | inhibition (Autotaxin [6]) [%] | Ratio IC50 [7] | SMILES
65.4 | 45 | 47 | – | – | – | – | O=C(Nc1ccc(OS(=O)(=O)c2ccccc2)cc1)C1CCCCCCC1
– | – | – | 0.431 | 2.58 | 34 | – | O=C(Nc1ccc(OS(=O)(=O)c2ccc(C(F)(F)F)cc2)cc1)C1CCCCCC1
– | – | – | 0.422 | 0.255 | 24 | – | Cc1ccc(S(=O)(=O)Oc2ccc(NC(=O)C3CCCCCC3)cc2)cc1
– | 43 | 39 | – | – | 27 | – | Cc1ccc(S(=O)(=O)Oc2ccc(NC(=O)C3CCCCC3)cc2)cc1
4.94 | 39.3 | – | – | 2.27 | – | – | O=C(Nc1ccc(OS(=O)(=O)c2ccc(F)cc2)cc1)C1CCCCCC1
– | – | – | 0.564 | 0.254 | 37 | – | O=C(Nc1ccc(OS(=O)(=O)c2ccc(F)cc2)cc1)C1CCCCC1
– | – | – | 2.55 | 0.807 | 39 | – | CC(C)(C)c1ccc(S(=O)(=O)Oc2ccc(NC(=O)C3CCCCC3)cc2)cc1
3.91 | – | – | 1.49 | 47 | – | – | CC(C)(C)c1ccc(S(=O)(=O)Oc2ccc(NC(=O)C3CCCCCC3)cc2)cc1
1.47 | – | – | 5.76 | 1.01 | – | – | O=C(Nc1ccc(OS(=O)(=O)c2ccc(F)cc2)cc1)C1CCCC1
80.3 | 43 | 35 | – | – | – | – | Cc1ccc(S(=O)(=O)Oc2ccc(NC(=O)C3CCCCCCC3)cc2)cc1
13.6 | – | – | 8.14 | 0.856 | – | – | Cc1ccc(S(=O)(=O)Oc2ccc(NC(=O)C3CCCC3)cc2)cc1
0.679 | 29 | – | – | 0.214 | – | 6 | O=C(Nc1ccc(OS(=O)(=O)c2ccc(C(F)(F)F)cc2)cc1)C1CCCCCCC1
– | 40 | 46 | – | – | 49 | – | CC(C)(C)c1ccc(S(=O)(=O)Oc2ccc(NC(=O)C3CCCCCCC3)cc2)cc1
